According to ChEMBL document CHEMBL1142508, “3-Amino-2(5H)furanones as inhibitors of subgenomic hepatitis C virus RNA replication” (Bioorg Med Chem, 2008):

Experiments:
Hepatitis C virus = experiment: Antiviral activity against HCV in human HBI10A cells by ELISA; assay type: functional, organism-based, Hepacivirus hominis
In short: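 HCV subgenomic replicon-bearing Huh-7-derived HBI10A cells kept in D-MEM + 10% FBS with G418. Compounds from DMSO stocks, diluted in D-MEM, DMSO at most 1%, tested at final 10^3, 10^2, […]. Cell-ELISA for NS3 with anti-NS3 10E5/24 MAb, in triplicate. Parental Huh-7 cells give the background. EC50 from Hill-equation fit of NS3 signal reduction. IFN-α positive control.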

[1] = Cytotoxicity against human HBI10A cells after 20 hrs by MTS assay; assay type: cell-based
In short: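 MTS read-out in HBI10A replicon cells seeded at 1 × 10^4 per 100 µL D-MEM + 5% FBS. After 4 h at 37 °C, compounds added at final 10^3, 10^2, […]. Incubated 20 h at 37 °C, then MTS for a further 4 h. Stopped with 10% SDS; absorbance at 492 nm.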

Row | EC50 (Hepatitis C virus) [µM] | IC50 (Hepatitis C virus) [µM] | Compound | CC50 at 20 h [1] [µM]
1 | 9.3 | 0.15 | O=C(O)c1nc(-c2cccs2)nc(O)c1O | 
2 | > 1000 |  | COC(=O)C1=C(NCc2ccccc2)C(=O)OC1C (stereo not drawn) | > 1000
3 | 521 |  | CNC1=C(C(C)=O)COC1=O | > 1000
4 | 66 |  | CNC1=C(C(=O)OC)C(C)OC1O (stereo not drawn) | > 1000
5 | 17 |  | CNC1=C(c2ccccc2)C(c2ccccc2)OC1=O (stereo not drawn) | 28
6 | 525 |  | CNC1=C(C(=O)OC)C(C)OC1=O (stereo not drawn) | > 1000
7 | > 1000 |  | CCOC(=O)C1=C(NC)C(=O)OC1C(=O)OCC (stereo not drawn) | > 1000
8 | 132 |  | CNC1=C(C(C)=O)C(C)OC1=O (stereo not drawn) | 819
9 | 19 |  | CNC1=C(C(=O)Nc2ccccc2)C(C)OC1=O (stereo not drawn) | > 1000
